Measured values gathered from unrelated publications.
Compare with care: the assays were run in different laboratories.
Target: Serine/threonine-protein kinase RIO3 (RIOK3, Homo sapiens, UniProt O14730)
Residues used in one study (O14730 1-519): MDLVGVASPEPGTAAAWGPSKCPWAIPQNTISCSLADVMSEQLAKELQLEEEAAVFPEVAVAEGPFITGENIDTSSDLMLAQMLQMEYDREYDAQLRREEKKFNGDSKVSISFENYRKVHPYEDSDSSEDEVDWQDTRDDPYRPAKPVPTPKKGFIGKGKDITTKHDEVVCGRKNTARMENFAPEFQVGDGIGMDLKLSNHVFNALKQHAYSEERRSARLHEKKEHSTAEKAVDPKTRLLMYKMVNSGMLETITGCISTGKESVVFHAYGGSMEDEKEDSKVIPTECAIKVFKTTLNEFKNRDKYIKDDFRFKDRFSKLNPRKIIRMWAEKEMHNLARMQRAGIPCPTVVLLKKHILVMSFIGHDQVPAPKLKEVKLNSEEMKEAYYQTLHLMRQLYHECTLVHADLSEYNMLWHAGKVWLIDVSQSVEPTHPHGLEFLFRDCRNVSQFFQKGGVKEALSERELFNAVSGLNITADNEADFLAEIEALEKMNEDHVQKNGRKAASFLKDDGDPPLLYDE

`CCCOc1ccc([C@H]2[C@H](C(=O)O)[C@@H](c3ccc4c(c3)OCO4)CN2CC(=O)Nc2c(CC)cccc2CC)cc1` gave a remaining binding of 100% (cell-free assay, competition with immobilised ligand; 1 µM).
The remaining binding of `COc1cnc(Nc2cccc(S(N)(=O)=O)c2)nc1N1CCN(c2ccccc2)CC1` is reported as 91% (binding, competition with immobilised ligand; 1 µM).
The remaining binding of `FC(F)(F)Oc1cccc(-c2cnc3ccc(-c4ccncc4)nn23)c1` is reported as 16% (binding, competition with immobilised ligand; 5 µM).
With `CN(c1nccc(-c2cnn3ncccc23)n1)C1CC1` the remaining binding was 100% (binding; 1 µM).
`O=C(Nc1c[nH]nc1C(=O)NC1CCNCC1)c1cc(F)cc(F)c1` has a remaining binding of 100% (binding, competition with immobilised ligand; 1 µM).
`CCS(=O)(=O)c1cc2cc(C[C@](O)(CC(C)(C)c3ccc(F)cc3C(N)=O)C(F)(F)F)[nH]c2cn1` has a remaining binding of 91% (cell-free assay, competition with immobilised ligand; 1 µM).
The remaining binding of `O=C(c1ccc(Nc2ncc(Cl)c(-c3ccc(Cl)s3)n2)cc1)N1CCC(N2CCCC2)CC1` is reported as 0% (binding, competition with immobilised ligand; 1 µM).
With `C[C@H]1CCN(c2nccc(-c3cnn4ncccc34)n2)C1` the remaining binding was 100% (binding; 1 µM).
`O=C(N1CCS(=O)(=O)CC1)N1C[C@H](c2ccc(OC(F)(F)F)cc2)C[C@H](c2nc(C3CC3)no2)C1` has a remaining binding of 85% (cell-free assay, competition with immobilised ligand; 1 µM).
`CC1CCCN1c1nccc(-c2cnn3ncccc23)n1` (stereo not shown) gave a remaining binding of 100% (binding; 1 µM).
With `CNC(=O)c1ccc(Nc2ncc(C(F)(F)F)c(NCc3nccnc3N(C)S(C)(=O)=O)n2)cc1` the remaining binding was 55% (cell-free assay, competition with immobilised ligand; 0.1 µM).
The remaining binding of `O=C(NCCCN1CCOCC1)c1ccc(Nc2ncc(Cl)c(-c3ccc(Cl)s3)n2)cc1` is reported as 0.4% (binding, competition with immobilised ligand; 1 µM).
For `O=C1NC(c2ccccn2)Sc2ccccc21` (stereo not shown), the remaining binding was 91% (cell-free assay, competition with immobilised ligand; 1 µM).
With `N[C@@H]1CCN(c2nccc(-c3cnn4ncccc34)n2)C1` the remaining binding was 100% (binding; 1 µM).
With `CO[C@@H](C)c1c(Nc2ccc([C@H](N(C)C(=O)C3CCS(=O)(=O)CC3)C(F)(F)F)cc2)cnc2cc(Cl)nn12` the remaining binding was 82% (cell-free assay, competition with immobilised ligand; 1 µM).
With `CN(C)c1ncc(F)c(-c2cnn3ncccc23)n1` the remaining binding was 100% (binding; 1 µM).
For `C=CC(=O)N1CCC(C(=O)NCC(=O)N2CCN(c3nc(-c4cnc(N)nc4C(F)F)nc(N4CCOCC4)n3)CC2)CC1`, the remaining binding was 100% (binding, competition with immobilised ligand; 1 µM).
`Cc1cnn2ncc(-c3ccnc(N(C)C)n3)c2c1` has a remaining binding of 100% (binding; 1 µM).
With `O=C(NCCCN1CCOCC1)c1ccc(Nc2nccc(-c3cc4ccccc4s3)n2)cc1` the remaining binding was 1.7% (binding, competition with immobilised ligand; 1 µM).
`COc1ccnn2ncc(-c3ccnc(N(C)C)n3)c12` has a remaining binding of 100% (binding; 1 µM).
`COc1cc(-c2cn(C3CCc4ccccc4N(CC(F)(F)F)C3=O)nn2)ccc1-n1ccc(C)n1` (stereo not shown) has a remaining binding of 100% (cell-free assay, competition with immobilised ligand; 1 µM).
`COc1cnc(Nc2cccc(S(N)(=O)=O)c2)nc1N1CCN(c2ccccc2)C(=O)C1` gave a remaining binding of 57% (binding, competition with immobilised ligand; 1 µM).
